Active and inactive are the calls of the source. No cut-off for these calls is given here.
Columns and labels:
BT-474 [1] = test: Relocalization of FAK-VEGFR3 complex from cytoplasm to nucleus in human BT474 cells at 10 uM after 24 hrs by confocal microscopy; assay type: functional, cell-based
Outline: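 BT474 cells given DMSO or 10 µM compound for 24 h, dual-immunostained for FAK (Alexa Fluor 488) and VEGFR-3 (Alexa Fluor 546), imaged by confocal microscopy; percentage of colocalized FAK/VEGFR-3 molecules derived by scatter-plot analysis.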

BT-474 [2] = test: Decrease in colocalization of FAK-paxillin complex in human BT474 cells at 10 uM after 24 hrs by confocal microscopy; assay type: functional; design: scale not given: the % may be the effect or the level left
Outline: (§1)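 Cells were treated for 24 h with DMSO or 10 µM compound, then dual-immunostained for FAK (Alexa Fluor 488) together with VEGFR-3 or paxillin (Alexa Fluor 546). Confocal microscopy with scatter-plot analysis gave the percentage of colocalized molecules.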

[3] = target: Vascular endothelial growth factor receptor 3 (Homo sapiens) (UniProt P35916); test: Inhibition of VEGFR3 phosphorylation in human BT474 cells assessed as partial dephosphorylation at Tyr1063/1068 activation loop after 24 hrs by Western blotting; assay type: cell-based; conditions: BT-474
Outline: (§2)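 BT474 cells were exposed for 24 h to increasing doses (1 and 10 µM). Western blots of lysates were probed with a phospho-specific VEGFR-3 antibody for Tyr1063/1068 in the kinase activation loop.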

MCF7 [4] = test: Induction of apoptosis in human MCF7 cells expressing VEGFR3 after 48 hrs by TUNEL assay; assay type: functional, cell-based
[5] = Cytotoxicity against human C8161 cells after 72 hrs by MTS assay; assay type: functional, cell-based; conditions: C8161, 72 h
Outline: (§3)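 MTS viability assay, read as mitochondrial dehydrogenase activity of metabolically active cells. Cells were seeded at 5.0 × 10^3 per well and attached overnight. Fresh medium with or without compound was added, followed by 72 h exposure at increasing concentrations. Error shown as ±SEM.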

T47D = test: Cytotoxicity against human T47D cells after 72 hrs by MTS assay; assay type: functional, cell-based; outline: as §3
[6] = target: Vascular endothelial growth factor receptor 3 (Homo sapiens) (UniProt P35916); test: Inhibition of VEGFR3 phosphorylation in human BT474 cells assessed as partial dephosphorylation at Tyr1063/1068 activation loop at 1 uM after 24 hrs by Western blotting; assay type: cell-based; conditions: BT-474
MCF7 [7] = test: Antitumor activity against human MCF7 cells expressing VEGFR3 xenografted in nude-foxn1nu mouse assessed as reduction in tumor growth at 30 mg/kg after 21 days relative to control; assay type: functional, organism-based; design: dose 30 mg/kg
BT-474 [8] = test: Decrease in colocalization of FAK-VEGFR3 complex in human BT474 cells at 10 uM after 24 hrs by confocal microscopy; assay type: functional; design: scale not given: the % may be the effect or the level left; outline: as §1
[9] = target: Vascular endothelial growth factor receptor 3 (Homo sapiens) (UniProt P35916); test: Inhibition of VEGFR3 phosphorylation in human BT474 cells assessed as partial dephosphorylation at Tyr1063/1068 activation loop at 1 to 10 uM by Western blotting; assay type: cell-based; conditions: BT-474, TDE = time-dependent effect
MCF7 [10] = test: Cytotoxicity against human MCF7 cells expressing VEGFR3 assessed as cell viability at 10 uM after 48 hrs by MTS assay; assay type: functional
Outline: (§4)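 Viability measured by MTS after 48 h exposure. Cells were seeded at 5.0 × 10^3 per well and attached overnight before compound-containing medium was added. BT474 is a […] subclone grown in RPMI-1640 with 10% FBS and 250 µg/ml insulin. MCF7 stable clones carried either empty pcDNA3 or VEGFR-3. Mean ± SEM, ≥3 experiments, two-tailed t test.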

[11] = target: Vascular endothelial growth factor receptor 3 (Homo sapiens) (UniProt P35916); test: Inhibition of VEGFR3 phosphorylation in human BT474 cells assessed as complete dephosphorylation at Tyr1063/1068 activation loop at 10 uM by Western blotting; assay type: cell-based; conditions: BT-474; outline: as §2
[12] = target: Focal adhesion kinase 1 (Homo sapiens) (UniProt Q05397); test: Inhibition of FAK phosphorylation in human BT474 cells assessed as partial dephosphorylation at 1 uM after 24 hrs by Western blotting; assay type: cell-based; conditions: BT-474
BT-474 [13] = test: Cytotoxicity against human BT474 cells after 72 hrs by MTS assay; assay type: functional, cell-based; conditions: BT-474, 72 h; outline: as §3
BT-474 [14] = test: Cytotoxicity against human BT474 cells assessed as reduction in viability at 1 uM after 48 hrs by MTS assay; assay type: functional; outline: as §4
MCF7 [15] = test: Induction of apoptosis in human MCF7 cells assessed as PARP degradation after 48 hrs; assay type: functional, cell-based
MCF7 [16] = test: Antiproliferative activity against human MCF7 cells expressing VEGFR3 at 0.1 to 10 uM by BrdU incorporation assay; assay type: functional, cell-based; conditions: TDE = time-dependent effect
Outline: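 Cells plated at 2.5 × 10^3 per well and allowed to attach overnight. Fresh growth medium with or without compound was added along with BrdU labelling reagent, and cells were incubated for the set time. BrdU incorporation was then read with a kit per the manufacturer. Data are mean ± SEM of three or more independent experiments, compared by two-tailed Student's t test.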

[17] = target: Vascular endothelial growth factor receptor 3 (Homo sapiens) (UniProt P35916); test: Inhibition of VEGFR3 phosphorylation in human BT474 cells assessed as complete dephosphorylation at Tyr1063/1068 activation loop after 24 hrs by Western blotting; assay type: cell-based; conditions: BT-474; outline: as §2
[18] = Cytotoxicity against human MCF10A cells assessed as cell viability at 100 uM by MTS assay; assay type: cell-based; conditions: mcf-10a
Outline: (§5)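 MTS cell survival assay. Cells were plated at 5.0 × 10^3 per well and allowed to attach overnight, then given fresh medium with or without compound for the designated time. Absorbance was read per the kit protocol. Mean ± SEM of three or more independent experiments.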

MCF7 [19] = test: Cytotoxicity against human MCF7 cells expressing VEGFR3 assessed as cell viability at 1 uM after 48 hrs by MTS assay; assay type: functional, cell-based; outline: as §4
BT-474 [20] = test: Cytotoxicity against human BT474 cells assessed as cell viability at 0.1 to 10 uM by MTS assay; assay type: functional, cell-based; outline: as §5
[21] = target: Vascular endothelial growth factor receptor 3 (Homo sapiens) (UniProt P35916); test: Inhibition of VEGFR3 phosphorylation in human MCF7 cells expressing VEGFR3 assessed as complete dephosphorylation at Tyr1063/1068 activation loop after 24 hrs by Western blotting; assay type: cell-based
MCF7 [22] = test: Induction of apoptosis in human MCF7 cells expressing VEGFR3 at 10 uM after 48 hrs by TUNEL assay; assay type: functional
COLO 205 = test: Cytotoxicity against human COLO205 cells assessed as cell viability after 72 hrs by MTS assay; assay type: functional, cell-based; conditions: COLO 205, 72 h; outline: as §3
[23] = target: Vascular endothelial growth factor receptor 3 (Homo sapiens) (UniProt P35916); test: Inhibition of VEGFR3 phosphorylation in human MCF7 cells expressing VEGFR3 assessed as partial dephosphorylation at Tyr1063/1068 activation loop after 24 hrs by Western blotting; assay type: cell-based
MIA PaCa-2 = test: Cytotoxicity against human MIAPaCa2 cells after 72 hrs by MTS assay; assay type: functional, cell-based; conditions: MIA PaCa-2, 72 h; outline: as §3
MCF7 [24] = test: Decrease in colocalization of FAK-VEGFR3 complex in human MCF7 cells expressing VEGFR3 at 10 uM after 24 hrs by confocal microscopy; assay type: functional; design: scale not given: the % may be the effect or the level left; outline: as §1
BT-474 [25] = test: Induction of apoptosis in human BT474 cells at 10 uM by TUNEL assay; assay type: functional

Chain of Vascular endothelial growth factor receptor 3 (Homo sapiens) (P35916 whole entry): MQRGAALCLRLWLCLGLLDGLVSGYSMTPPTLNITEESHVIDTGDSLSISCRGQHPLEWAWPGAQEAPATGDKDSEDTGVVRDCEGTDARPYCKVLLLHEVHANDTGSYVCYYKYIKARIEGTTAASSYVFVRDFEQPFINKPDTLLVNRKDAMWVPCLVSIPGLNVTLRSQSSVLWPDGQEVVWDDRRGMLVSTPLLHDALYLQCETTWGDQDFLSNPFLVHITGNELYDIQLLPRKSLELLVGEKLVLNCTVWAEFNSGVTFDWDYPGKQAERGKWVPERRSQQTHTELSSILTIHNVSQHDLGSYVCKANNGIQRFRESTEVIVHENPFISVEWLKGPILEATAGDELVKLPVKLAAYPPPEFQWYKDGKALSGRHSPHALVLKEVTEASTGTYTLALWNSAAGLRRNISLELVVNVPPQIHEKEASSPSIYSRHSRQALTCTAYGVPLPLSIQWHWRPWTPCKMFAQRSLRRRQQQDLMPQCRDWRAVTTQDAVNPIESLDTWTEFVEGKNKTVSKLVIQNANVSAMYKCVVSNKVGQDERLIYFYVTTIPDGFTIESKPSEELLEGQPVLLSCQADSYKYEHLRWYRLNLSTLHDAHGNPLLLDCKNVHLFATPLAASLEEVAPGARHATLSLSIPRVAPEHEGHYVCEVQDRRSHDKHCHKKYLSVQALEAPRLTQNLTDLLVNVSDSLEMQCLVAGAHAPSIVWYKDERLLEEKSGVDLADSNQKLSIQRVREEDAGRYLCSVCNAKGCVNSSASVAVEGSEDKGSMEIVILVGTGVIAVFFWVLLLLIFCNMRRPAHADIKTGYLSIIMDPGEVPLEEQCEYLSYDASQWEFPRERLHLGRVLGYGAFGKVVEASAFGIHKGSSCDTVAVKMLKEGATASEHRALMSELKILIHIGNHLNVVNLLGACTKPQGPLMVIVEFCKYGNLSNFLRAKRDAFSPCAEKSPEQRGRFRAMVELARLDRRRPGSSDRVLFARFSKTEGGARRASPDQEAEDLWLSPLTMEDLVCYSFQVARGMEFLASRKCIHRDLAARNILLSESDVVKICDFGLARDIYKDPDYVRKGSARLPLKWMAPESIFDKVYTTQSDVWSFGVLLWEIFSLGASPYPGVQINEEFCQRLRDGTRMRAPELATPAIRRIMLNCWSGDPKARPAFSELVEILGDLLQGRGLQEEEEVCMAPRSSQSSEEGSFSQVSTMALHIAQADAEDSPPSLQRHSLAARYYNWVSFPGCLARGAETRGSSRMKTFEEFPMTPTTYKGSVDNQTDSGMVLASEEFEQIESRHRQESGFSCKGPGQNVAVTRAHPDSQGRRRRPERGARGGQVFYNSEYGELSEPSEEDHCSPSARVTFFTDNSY
Chain of Focal adhesion kinase 1 (Homo sapiens) (Q05397 2-1052 limits assumed): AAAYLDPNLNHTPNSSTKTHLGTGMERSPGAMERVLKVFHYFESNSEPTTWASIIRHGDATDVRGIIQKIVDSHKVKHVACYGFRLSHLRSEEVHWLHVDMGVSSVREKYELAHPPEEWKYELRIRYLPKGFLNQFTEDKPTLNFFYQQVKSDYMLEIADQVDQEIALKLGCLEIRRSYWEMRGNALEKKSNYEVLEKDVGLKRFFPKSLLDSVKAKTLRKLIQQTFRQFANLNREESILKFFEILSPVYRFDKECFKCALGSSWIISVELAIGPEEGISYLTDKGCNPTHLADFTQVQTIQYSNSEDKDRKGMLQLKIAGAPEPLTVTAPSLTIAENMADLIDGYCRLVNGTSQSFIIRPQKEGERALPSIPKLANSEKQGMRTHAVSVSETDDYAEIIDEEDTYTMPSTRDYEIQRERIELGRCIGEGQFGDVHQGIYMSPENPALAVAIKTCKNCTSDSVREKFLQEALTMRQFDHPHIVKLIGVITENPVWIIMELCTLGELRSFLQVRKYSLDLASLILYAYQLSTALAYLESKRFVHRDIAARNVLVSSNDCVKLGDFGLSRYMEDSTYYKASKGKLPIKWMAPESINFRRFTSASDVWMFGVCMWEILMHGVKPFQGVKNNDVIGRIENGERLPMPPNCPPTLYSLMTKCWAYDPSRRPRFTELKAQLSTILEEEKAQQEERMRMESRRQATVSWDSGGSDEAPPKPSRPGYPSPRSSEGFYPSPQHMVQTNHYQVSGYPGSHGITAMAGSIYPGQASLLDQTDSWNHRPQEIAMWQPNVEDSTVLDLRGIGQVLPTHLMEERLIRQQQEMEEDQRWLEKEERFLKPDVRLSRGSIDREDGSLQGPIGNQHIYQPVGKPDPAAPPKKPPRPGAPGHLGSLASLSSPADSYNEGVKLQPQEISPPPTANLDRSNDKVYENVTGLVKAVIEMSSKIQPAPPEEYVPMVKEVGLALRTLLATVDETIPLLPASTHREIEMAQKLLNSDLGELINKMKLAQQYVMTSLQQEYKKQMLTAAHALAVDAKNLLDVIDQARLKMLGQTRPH

**Q.** For `CN(C)CCN(Cc1ccc(Cl)cc1)c1ccccn1.Cl` [CHLORPYRAMIN HYDROCHLORIDE], which Activity (BT-474 [1]) is on record?
**A.** Its Activity is “Active”.

**Q.** What about the Activity (BT-474 [2]) of the same compound?
**A.** Its Activity is 76%.

**Q.** And the Activity [3]?
**A.** Its Activity is “Dose-dependent effect”.

**Q.** What about the Activity (MCF7 [4]) of the same compound?
**A.** Its Activity is “Dose-dependent effect”.

**Q.** And the IC50 [5]?
**A.** Its IC50 is 1000 nM.

**Q.** What about the IC50 (T47D) of the same compound?
**A.** Its IC50 is 1000 nM.

**Q.** And the Activity [6]?
**A.** The Activity was “Active”.

**Q.** What about the Activity (MCF7 [7]) of the same compound?
**A.** Its Activity is “inactive”.

**Q.** What about the Activity (BT-474 [8]) of the same compound?
**A.** Its Activity is 45%.

**Q.** And the Activity [9]?
**A.** The Activity was “tde”.

**Q.** What about the “fold change (FC)” value (MCF7 [10]) of the same compound?
**A.** Its value is 2.

**Q.** And the Activity [11]?
**A.** The Activity was “Active”.

**Q.** What about the Activity [12] of the same compound?
**A.** Its Activity is “Active”.

**Q.** What about the IC50 (BT-474 [13]) of the same compound?
**A.** The IC50 was 1000 nM.

**Q.** What about the Activity (BT-474 [14]) of the same compound?
**A.** The Activity was 40%.

**Q.** What about the Activity (MCF7 [15]) of the same compound?
**A.** Its Activity is “Dose-dependent effect”.

**Q.** What about the Activity (MCF7 [16]) of the same compound?
**A.** The Activity was “tde”.

**Q.** What about the Activity [17] of the same compound?
**A.** The Activity was “Dose-dependent effect”.

**Q.** And the Activity [18]?
**A.** The Activity was “Active”.

**Q.** What about the Activity (MCF7 [19]) of the same compound?
**A.** The Activity was “Active”.

**Q.** What about the Activity (BT-474 [20]) of the same compound?
**A.** Its Activity is “Active”.

**Q.** And the Activity [21]?
**A.** The Activity was “Dose-dependent effect”.

**Q.** And the Activity (MCF7 [22])?
**A.** Its Activity is 76%.

**Q.** And the IC50 (COLO 205)?
**A.** Its IC50 is 1000 nM.

**Q.** And the Activity [23]?
**A.** The Activity was “Dose-dependent effect”.

**Q.** And the IC50 (MIA PaCa-2)?
**A.** Its IC50 is 1000 nM.

**Q.** What about the Activity (MCF7 [24]) of the same compound?
**A.** The Activity was 29%.

**Q.** And the Activity (BT-474 [25])?
**A.** Its Activity is 60%.

— ChEMBL document CHEMBL1158487, “Small molecule chloropyramine hydrochloride (C4) targets the binding site of focal adhesion kinase and vascular endothelial growth factor receptor 3 and suppresses breast cancer growth in vivo” (J Med Chem, 2009)
